In publication PMC8542566 (Cell chemical biology, 2021):

Columns and labels:
TgPPT1 = assay: Inhibition of recombinant TgPPT1, turnover of 4MU-octanoate; type: biochemical, Toxoplasma gondii; settings: recombinant enzyme, 4MU-octanoate substrate; result in words
How it was run: (§1)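 Purified full-length N-terminal His6 enzyme from E. coli, 50 nM final, with 10 μM test compound in 20 mM HEPES, 150 mM NaCl, 10 mM CHAPS, pH 7.4, at 37°C. 4MU-octanoate hydrolysis followed by fluorescence. Initial rates taken from a linear fit, in triplicate, normalized to DMSO control and expressed as percent inhibition.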

TgASH2 = assay: Inhibition of recombinant TgASH2, turnover of 4MU-octanoate; type: biochemical, Toxoplasma gondii; settings: recombinant enzyme, 4MU-octanoate substrate; result in words
How it was run: as §1

TgASH3 = assay: Inhibition of recombinant TgASH3, turnover of 4MU-octanoate; type: biochemical, Toxoplasma gondii; settings: recombinant enzyme, 4MU-octanoate substrate; result in words
How it was run: as §1

TgASH4 = assay: Gel-based competitive FP-TAMRA labeling of recombinant TgASH4; type: binding, Toxoplasma gondii; settings: recombinant enzyme, gel-based FP-TAMRA competition; result in words
How it was run: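 Full-length N-terminal His6 enzyme, expressed in E. coli BL21-CodonPlus(DE3)-RIL (0.5 mM IPTG, 16 h, 19°C) and purified. 300 ng enzyme pre-incubated with DMSO or test compound (10 μM) for 30 min on ice, then labeled with FP-TAMRA for 30 min at 37°C. Quenched in reducing SDS buffer, resolved by SDS-PAGE, fluorescence-scanned (532 nm laser, 610 nm filter). Residual labeling expressed as percent inhibition versus DMSO.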

[1] = system: T. gondii tachyzoites in HFFs; assay: Rosette formation assay; type: cell-based, Toxoplasma gondii; settings: 10 μM dose, wild-type parasites in HFFs, 24 h
How it was run: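 Freshly egressed wild-type tachyzoites pre-treated with DMSO or 10 μM test compound were grown 24 h on confluent HFF coverslips (DMEM, 10% serum complex, 37°C, 5% CO2). Cells were PFA-fixed, Triton-permeabilized, BSA-blocked, stained with anti-Toxo-FITC (1:1000, overnight, 4°C), DAPI-mounted and imaged by confocal microscopy.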

| SMILES | inhibitory activity against recombinant TgPPT1 (TgPPT1) | inhibition of TgASH2 (TgASH2) | inhibition of TgASH3 (TgASH3) | inhibition of TgASH4 (TgASH4) | rosette formation inside the host cell [1] |
| --- | --- | --- | --- | --- | --- |
| O=C(O)c1cccc(NC(=S)Nc2ccc3c(Cl)c(OCCBr)oc(=O)c3c2)c1 [JCP342] | significant inhibitory activity | – | – | – | – |
| O=c1oc(OCCBr)c(Cl)c2ccc(NC(=S)Nc3ccccc3)cc12 [JCP343] | virtually no activity | potent inhibitors | potent inhibitors | potent inhibitors | – |
| CCCCCCCCCCC[C@@H](C[C@@H]1OC(=O)[C@H]1CCCCCC)OC(=O)[C@H](CC(C)C)NC=O [Orlistat] | – | – | – | – | disordered rosettes |
